Measured values from ChEMBL document CHEMBL1123208, “Quantitative structure-activity relationship of the mutagenicity of substituted N-nitroso-N-benzylmethylamines: possible implications for carcinogenicity” (J Med Chem, 1986).

Assays:
[1] = Concentration in nmol/plate to induce 50 revertants/plate.; format: ADME
How it was run: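 Ames plate incorporation, S. typhimurium TA 1535, Aroclor-induced male hamster liver S9; duplicate plates, 10-point range 1–1000 µg/plate; 37 °C, 48 h; revertants counted by hand tally. Potency index: concentration (nmol/plate) inducing 50 revertants/plate, taken from linear portion of dose–response curve.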

Salmonella typhimurium [2] = assay: Mutagenicity against Salmonella tester strain TA 1535 without hamster S9 mix (3 mg/plate) in cells.; format: functional, Salmonella enterica subsp. enterica serovar Typhimurium
Salmonella typhimurium [3] = assay: compound was tested for mutagenicity against Salmonella tester strain TA 1535 with hamster S9 mix (3 mg/plate) in cells at dose of 1000 ug; format: functional, Salmonella enterica subsp. enterica serovar Typhimurium
How it was run: (§1)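 Plate incorporation assay in S. typhimurium TA 1535 with Aroclor-induced male hamster liver S9 (3 mg/plate). Compound in Me2SO, 1–1000 µg/plate, duplicate plates, mean revertants/plate; incubated 37 °C for 48 h, colonies hand-counted. Positive if two consecutive doses gave revertants more than twice the concurrent control mean.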

Salmonella typhimurium [4] = assay: compound was tested for mutagenicity against Salmonella tester strain TA 1535 with hamster S9 mix (3 mg/plate) in cells at dose of 100 ug; format: functional, Salmonella enterica subsp. enterica serovar Typhimurium; how it was run: as §1
Salmonella typhimurium [5] = assay: compound was tested for mutagenicity against Salmonella tester strain TA 1535 with hamster S9 mix (3 mg/plate) in cells at dose of 10 ug; format: functional, Salmonella enterica subsp. enterica serovar Typhimurium; how it was run: as §1
Salmonella typhimurium [6] = assay: compound was tested for mutagenicity against Salmonella tester strain TA 1535 with hamster S9 mix (3 mg/plate) in cells at dose of 1 ug; format: functional, Salmonella enterica subsp. enterica serovar Typhimurium; how it was run: as §1
Salmonella typhimurium [7] = assay: compound was tested for mutagenicity against Salmonella tester strain TA 1535 with hamster S9 mix (3 mg/plate) in cells at dose of 2.5 ug; format: functional, Salmonella enterica subsp. enterica serovar Typhimurium; how it was run: as §1
Salmonella typhimurium [8] = assay: compound was tested for mutagenicity against Salmonella tester strain TA 1535 with hamster S9 mix (3 mg/plate) in cells at dose of 250 ug; format: functional, Salmonella enterica subsp. enterica serovar Typhimurium; how it was run: as §1
Salmonella typhimurium [9] = assay: compound was tested for mutagenicity against Salmonella tester strain TA 1535 with hamster S9 mix (3 mg/plate) in cells at dose of 25 ug; format: functional, Salmonella enterica subsp. enterica serovar Typhimurium; how it was run: as §1
Salmonella typhimurium [10] = assay: compound was tested for mutagenicity against Salmonella tester strain TA 1535 with hamster S9 mix (3 mg/plate) in cells at dose of 500 ug; format: functional, Salmonella enterica subsp. enterica serovar Typhimurium; how it was run: as §1
Salmonella typhimurium [11] = assay: compound was tested for mutagenicity against Salmonella tester strain TA 1535 with hamster S9 mix (3 mg/plate) in cells at dose of 5 ug; format: functional, Salmonella enterica subsp. enterica serovar Typhimurium; how it was run: as §1
Salmonella typhimurium [12] = assay: compound was tested for mutagenicity against Salmonella tester strain TA 1535 with out hamster S9 mix (3 mg/plate) in cells at dose of 1000 ug; format: functional, Salmonella enterica subsp. enterica serovar Typhimurium
How it was run: (§2)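 Plate incorporation assay in S. typhimurium TA 1535 without S9 activation. Compound in Me2SO, 1–1000 µg/plate, duplicate plates, mean revertants/plate; incubated 37 °C for 48 h, colonies hand-counted. Positive if two consecutive doses gave revertants more than twice the concurrent control mean.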

Salmonella typhimurium [13] = assay: compound was tested for mutagenicity against Salmonella tester strain TA 1535 with out hamster S9 mix (3 mg/plate) in cells at dose of 100 ug; format: functional, Salmonella enterica subsp. enterica serovar Typhimurium; how it was run: as §2
Salmonella typhimurium [14] = assay: compound was tested for mutagenicity against Salmonella tester strain TA 1535 with out hamster S9 mix (3 mg/plate) in cells at dose of 10 ug; format: functional, Salmonella enterica subsp. enterica serovar Typhimurium; how it was run: as §2
Salmonella typhimurium [15] = assay: compound was tested for mutagenicity against Salmonella tester strain TA 1535 with hamster S9 mix (3 mg/plate) in cells.; format: functional, Salmonella enterica subsp. enterica serovar Typhimurium; how it was run: as §1
Salmonella typhimurium [16] = assay: compound was tested for mutagenicity against Salmonella tester strain TA 1535 with hamster S9 mix (3 mg/plate) in cells. Activity expressed as no. of cells; format: functional, Salmonella enterica subsp. enterica serovar Typhimurium; how it was run: as §1
Salmonella typhimurium [17] = assay: compound was tested for mutagenicity against Salmonella tester strain TA 1535 with out hamster S9 mix (3 mg/plate) in cells.; format: functional, Salmonella enterica subsp. enterica serovar Typhimurium; how it was run: as §2
Salmonella typhimurium [18] = assay: compound was tested for mutagenicity against Salmonella tester strain TA 1535 with out hamster S9 mix (3 mg/plate) in cells at dose of 1 ug; format: functional, Salmonella enterica subsp. enterica serovar Typhimurium; how it was run: as §2
Salmonella typhimurium [19] = assay: compound was tested for mutagenicity against Salmonella tester strain TA 1535 with out hamster S9 mix (3 mg/plate) in cells at dose of 2.5 ug; format: functional, Salmonella enterica subsp. enterica serovar Typhimurium; how it was run: as §2
Salmonella typhimurium [20] = assay: compound was tested for mutagenicity against Salmonella tester strain TA 1535 with out hamster S9 mix (3 mg/plate) in cells at dose of 250 ug; format: functional, Salmonella enterica subsp. enterica serovar Typhimurium; how it was run: as §2
Salmonella typhimurium [21] = assay: compound was tested for mutagenicity against Salmonella tester strain TA 1535 with out hamster S9 mix (3 mg/plate) in cells at dose of 25 ug; format: functional, Salmonella enterica subsp. enterica serovar Typhimurium; how it was run: as §2
Salmonella typhimurium [22] = assay: compound was tested for mutagenicity against Salmonella tester strain TA 1535 with out hamster S9 mix (3 mg/plate) in cells at dose of 500 ug; format: functional, Salmonella enterica subsp. enterica serovar Typhimurium; how it was run: as §2
Salmonella typhimurium [23] = assay: compound was tested for mutagenicity against Salmonella tester strain TA 1535 with out hamster S9 mix (3 mg/plate) in cells at dose of 50 ug; format: functional, Salmonella enterica subsp. enterica serovar Typhimurium; how it was run: as §2
Salmonella typhimurium [24] = assay: compound was tested for mutagenicity against Salmonella tester strain TA 1535 with out hamster S9 mix (3 mg/plate) in cells at dose of 5 ug; format: functional, Salmonella enterica subsp. enterica serovar Typhimurium; how it was run: as §2
Salmonella typhimurium [25] = assay: compound was tested for mutagenicity against Salmonella tester strain TA 1535 with hamster S9 mix (3 mg/plate) in cells at dose of 50 ug; format: functional, Salmonella enterica subsp. enterica serovar Typhimurium; how it was run: as §1
Salmonella typhimurium [26] = assay: compound was tested for mutagenicity against Salmonella tester strain TA 1535 with hamster S9 mix (3 mg/plate) in cells at dose of 500 ug
Salmonella typhimurium [27] = assay: compound was tested for mutagenicity against Salmonella tester strain TA 1535 with out hamster S9 mix (3 mg/plate) in cells at dose of 500 ug

## CN(Cc1ccc(F)cc1)N=O
[1]
  Log 1/C: -2.969
Salmonella typhimurium [2]
  Activity: 15
Salmonella typhimurium [3]
  No. of revertants per plate: 126
Salmonella typhimurium [4]
  No. of revertants per plate: 71
Salmonella typhimurium [5]
  No. of revertants per plate: 22
Salmonella typhimurium [6]
  No. of revertants per plate: 15
Salmonella typhimurium [7]
  No. of revertants per plate: 15
Salmonella typhimurium [8]
  No. of revertants per plate: 71
Salmonella typhimurium [9]
  No. of revertants per plate: 27
Salmonella typhimurium [10]
  No. of revertants per plate: 94
Salmonella typhimurium [11]
  No. of revertants per plate: 21
Salmonella typhimurium [12]
  No. of revertants per plate: 15
Salmonella typhimurium [13]
  No. of revertants per plate: 22
Salmonella typhimurium [14]
  No. of revertants per plate: 17
Salmonella typhimurium [15]
  Activity: 24
Salmonella typhimurium [16]
  Activity: 19
Salmonella typhimurium [17]
  Activity: 8
Salmonella typhimurium [18]
  No. of revertants per plate: 18
Salmonella typhimurium [19]
  No. of revertants per plate: 8
Salmonella typhimurium [20]
  No. of revertants per plate: 11
Salmonella typhimurium [21]
  No. of revertants per plate: 20
Salmonella typhimurium [22]
  No. of revertants per plate: 19
Salmonella typhimurium [23]
  No. of revertants per plate: 16
Salmonella typhimurium [24]
  No. of revertants per plate: 21
Salmonella typhimurium [25]
  No. of revertants per plate: 39

## Cc1cccc(CN(C)N=O)c1
[1]
  Log 1/C: -3.039
Salmonella typhimurium [2]
  Activity: 16
Salmonella typhimurium [26]
  No. of revertants per plate: 106
Salmonella typhimurium [27]
  No. of revertants per plate: 14

## CN(Cc1ccc(C#N)cc1)N=O
[1]
  Log 1/C: -2.78
Salmonella typhimurium [2]
  Activity: 15
Salmonella typhimurium [26]
  No. of revertants per plate: 180
Salmonella typhimurium [27]
  No. of revertants per plate: 12

## CN(Cc1ccc(Br)cc1)N=O
[1]
  Log 1/C: -1.998
Salmonella typhimurium [2]
  Activity: 12
Salmonella typhimurium [3]
  No. of revertants per plate: 201
Salmonella typhimurium [4]
  No. of revertants per plate: 64
Salmonella typhimurium [5]
  No. of revertants per plate: 14
Salmonella typhimurium [6]
  No. of revertants per plate: 12
Salmonella typhimurium [7]
  No. of revertants per plate: 12
Salmonella typhimurium [8]
  No. of revertants per plate: 155
Salmonella typhimurium [9]
  No. of revertants per plate: 21
Salmonella typhimurium [10]
  No. of revertants per plate: 183
Salmonella typhimurium [11]
  No. of revertants per plate: 15
Salmonella typhimurium [12]
  No. of revertants per plate: 15
Salmonella typhimurium [13]
  No. of revertants per plate: 16
Salmonella typhimurium [14]
  No. of revertants per plate: 18
Salmonella typhimurium [15]
  Activity: 13
Salmonella typhimurium [16]
  Activity: 17
Salmonella typhimurium [17]
  Activity: 14
Salmonella typhimurium [18]
  No. of revertants per plate: 14
Salmonella typhimurium [19]
  No. of revertants per plate: 13
Salmonella typhimurium [20]
  No. of revertants per plate: 11
Salmonella typhimurium [21]
  No. of revertants per plate: 14
Salmonella typhimurium [22]
  No. of revertants per plate: 13
Salmonella typhimurium [23]
  No. of revertants per plate: 10
Salmonella typhimurium [24]
  No. of revertants per plate: 21
Salmonella typhimurium [25]
  No. of revertants per plate: 32

## CN(Cc1cccc(Cl)c1)N=O
[1]
  Log 1/C: -1.512
Salmonella typhimurium [2]
  Activity: 17
Salmonella typhimurium [26]
  No. of revertants per plate: 215
Salmonella typhimurium [27]
  No. of revertants per plate: 15

## CN(Cc1cccc([N+](=O)[O-])c1)N=O
[1]
  Log 1/C: -1.796

## CN(Cc1cccc(Br)c1)N=O
[1]
  Log 1/C: -1.552
Salmonella typhimurium [2]
  Activity: 11
Salmonella typhimurium [26]
  No. of revertants per plate: 223
Salmonella typhimurium [27]
  No. of revertants per plate: 11

## CN(Cc1ccc(C(=O)O)cc1)N=O
Salmonella typhimurium [2]
  Activity: 13
Salmonella typhimurium [26]
  No. of revertants per plate: 15
Salmonella typhimurium [27]
  No. of revertants per plate: 21
